According to ChEMBL document CHEMBL3797181, “Structure-Based Optimization of a Small Molecule Antagonist of the Interaction Between WD Repeat-Containing Protein 5 (WDR5) and Mixed-Lineage Leukemia 1 (MLL1)” (J Med Chem, 2016):
Positions of bridges follow the written chain, without caps; N, C: chain ends. Non-standard residues stand in square brackets, D forms with d. Residues, ends and D or L forms follow the SMILES beside them. *: point of attachment. d(αMeK) = C[C@@](N)(CCCCN)C(=O)O; dPhg = N[C@@H](C(=O)O)c1ccccc1; Isobutyryl = CC(C)C(=O)*; Abu = CC[C@H](N)C(=O)O

Assays:
[1] = Apparent solubility of compound in acetonitrile; assay type: physicochemical
[2] = Apparent solubility of compound in DMSO; assay type: physicochemical
[3] = Apparent solubility of compound in methanol; assay type: physicochemical
[4] = Half life in NOD/SCID mouse plasma at 3 mg/kg, iv; assay type: ADME, organism-based
In short: (§1)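 Female NOD-SCID mice, n = 3 per route, received 3 mg/kg IV or 30 mg/kg IP, with an undosed control group (n = 3). Blood was drawn at 5, 15, 30 min and 1, 2, 4, 6 and 24 h. Plasma was separated by centrifugation and stored at −80 °C until analysis. Cmax, Tmax, t1/2, AUC, Cl and VD were derived.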

[5] = Cmax in NOD/SCID mouse plasma at 3 mg/kg, iv up to 24 hrs; assay type: ADME, organism-based; set-up: dose 3 mg/kg, route intravenous; in short: as §1
[6] = Clearance in NOD/SCID mouse plasma at 3 mg/kg, iv up to 24 hrs; assay type: ADME, organism-based; in short: as §1
[7] = Cmax in NOD/SCID mouse plasma at 30 mg/kg, ip up to 24 hrs; assay type: ADME, organism-based; set-up: dose 30 mg/kg, route intraperitoneal; in short: as §1
[8] = AUC in NOD/SCID mouse plasma at 30 mg/kg, ip up to 24 hrs; assay type: ADME, organism-based; set-up: dose 30 mg/kg, time < 24 hr, route intraperitoneal; in short: as §1
[9] = Metabolic stability in mouse liver microsomes assessed as parent compound remaining after 0.5 hrs; assay type: ADME; conditions: read-out: Stability
[10] = Bioavailability in NOD/SCID mouse plasma at 30 mg/kg, ip up to 24 hrs; assay type: ADME, organism-based
[11] = Apparent permeability from apical to basolateral side in human Caco2 cells; assay type: ADME, cell-based; conditions: Caco-2
[12] = Tmax in NOD/SCID mouse plasma at 3 mg/kg, iv; assay type: ADME, organism-based; in short: as §1
[13] = AUC in NOD/SCID mouse plasma at 3 mg/kg, iv up to 24 hrs; assay type: ADME, organism-based; set-up: time < 24 hr, dose 3 mg/kg, route intravenous; in short: as §1
[14] = Metabolic stability in mouse plasma assessed as parent compound remaining after 0.5 hrs; assay type: ADME, cell-free; conditions: read-out: Stability
[15] = Tmax in NOD/SCID mouse plasma at 30 mg/kg, ip; assay type: ADME, organism-based; in short: as §1
[16] = Volume of distribution in NOD/SCID mouse plasma at 3 mg/kg, iv up to 24 hrs; assay type: ADME, organism-based; in short: as §1
[17] = Apparent permeability from basolateral to apical side in human Caco2 cells; assay type: ADME, cell-based; conditions: Caco-2
[18] = Growth inhibition of human KOPN8 cells assessed as reduction in cell viability after 3 days; assay type: functional; conditions: KOPN-8, 72 h
[19] = Growth inhibition of human MOLM13 cells assessed as reduction in cell viability after 3 days; assay type: functional; conditions: MOLM-13, 72 h
MV4-11 = assay: Growth inhibition of human MV4-11 cells assessed as reduction in cell viability after 3 days; assay type: functional; conditions: MV4-11, 72 h

| SMILES | solubility [1] | solubility [2] | solubility [3] | also measured |
| --- | --- | --- | --- | --- |
| Cc1cccc(C(=O)Nc2cc(-c3ccccc3CN3CCOCC3)ccc2N2CCN(C)CC2)c1 | soluble | soluble | soluble |  |
| Cc1cccc(C(=O)Nc2cc(-c3cccc(CN4CCOCC4)c3)ccc2N2CCN(C)CC2)c1 | soluble | soluble | soluble |  |
| CN1CCN(c2ccc(-c3cccc(CN4CCOCC4)c3)cc2NC(=O)c2c[nH]c(=O)cc2C(F)(F)F)CC1 |  |  |  | half-life [4]: 287 min; Cmax [5]: 1.26 µM; clearance [6]: 53.9 mL/min/kg; Cmax [7]: 6.85 µM; AUC at 24 h [8]: 6810 ng·h/mL; remaining at 0.5 h [9]: 85%; bioavailability [10]: 67%; Papp A→B [11]: 0.1 ×10⁻⁶ cm/s; Tmax [12]: 5 min; AUC at 24 h [13]: 1010 ng·h/mL; remaining at 0.5 h [14]: 100%; Tmax [15]: 15 min; Vd [16]: 15.6 L/kg; Papp B→A [17]: 16.8 ×10⁻⁶ cm/s |
| Cc1cccc(C(=O)Nc2cc(-c3ccc4c(c3)CCO4)ccc2N2CCN(C)CC2)c1 | soluble | soluble | soluble |  |
| CC[C@@H]1NC(=O)[C@H](CCCNC(=N)N)NC(=O)[C@](C)(NC(=O)C(C)C)CCCCNC(=O)[C@@H](c2ccccc2)NC1=O (Isobutyryl-[d(αMeK)]R[Abu][dPhg]; lactam 1-C) |  |  |  | GI50 [18]: 29.7 µM; GI50 [19]: 24 µM; GI50 (MV4-11): 12.4 µM |

Continued, in another order:

| solubility [1] | solubility [2] | solubility [3] | SMILES | also measured |
| --- | --- | --- | --- | --- |
| soluble | soluble | soluble | Cc1cccc(C(=O)Nc2cc(-c3ccc(CN4CCOCC4)cc3)ccc2N2CCN(C)CC2)c1 |  |
| soluble | soluble | soluble | Cc1cccc(C(=O)Nc2cc(-c3ccc(N4CCCC4)cc3)ccc2N2CCN(C)CC2)c1 |  |
| soluble | soluble | soluble | Cc1cccc(C(=O)Nc2cc(-c3cccc4c3OCC4)ccc2N2CCN(C)CC2)c1 |  |
| soluble | soluble | soluble | Cc1cccc(C(=O)Nc2cc(-c3cccc(N4CCCC4)c3)ccc2N2CCN(C)CC2)c1 |  |
